Measurements as given in PubChem BioAssay AID1800 (The Scripps Research Institute Molecular Screening Center, 2009).
The campaign covered roughly 290,000 compounds. About 1,600 (0.55%) were called active.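 Rule for the calls: active = inhibition above the mean of all tested compounds plus 3 SD, set per campaign (cut at about 35% in these data); inactive = the rest.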 The list comes from a sample in which actives are over-represented; it also holds similar structures and randomly drawn compounds.

Tested on: Hepatitis C virus NS3 helicase
Test: HCV NS3 DNA unwinding blockers – biochemical, Cy5 molecular beacon fluorescence, primary screen (AID 1800);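 note: 0% = DMSO wells and 100% = thioflavine S control wells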
Details: at 10.9 µM, active compounds read high
How it was run: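 Assay system: hepatitis C virus NS3 helicase domain fragment enzyme. Also added: annealed dual-labelled DNA beacon duplex, ATP-started. Timing: 1 h reaction at 25 °C, ATP-initiated. Technique: Cy5 fluorescence at 0 and 60 min, beacon hairpin quenching. Evaluation: % inhibition of unwinding. Replication: one well per compound.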

Structure (SMILES)	inhibition
Cc1ccc(S(=O)(=O)N(C)c2ccc(C(=O)NCC3(N(C)C)CCCCC3)cc2)cc1	-37.1% (inactive)
COc1ccc(N2C(=O)/C(=C/c3ccco3)C(=O)NC2=S)cc1	58.9% (active)
O=C1CC(=O)N(Cc2ccccc2)C(=O)N1CCCCCCN1C(=O)CC(=O)N(Cc2ccccc2)C1=O	41.5% (active)
Cc1ccc(C2CN(C)CC2C(=O)c2ccc(F)cc2)cc1 (stereo not given)	-2.19% (inactive)
Cc1cc(C)cc(NC(=S)NC2CC3CCCC(C2)N3Cc2cccs2)c1 (stereo not given)	-48.3% (inactive)
CCN(CC)C(=O)Oc1ccc(NC(=O)N2CCOCC2)cc1	4.52% (inactive)
CC(C)(C)c1ccc(CN2C(=O)CN=C(c3ccccc3)c3ccccc32)cc1	14.7% (inactive)
O=C(CN1CCCC1=O)NCCc1ccccc1	0.89% (inactive)
COc1ccc(CN2C(=O)NC(=O)/C(=C\c3ccc(OC)c(OC)c3OC)C2=O)cc1	21.5% (inactive)
COc1cc2nc(N3CCN(C(=O)[C@@H]4CCCO4)CC3)nc(N)c2cc1OC	-0.76% (inactive)
COc1cccc(N2C(=O)NC(=O)/C(=C\c3cn(C)c4ccccc34)C2=O)c1	-1.98% (inactive)
CN(C)CCN(CC1CCCN(Cc2ccccc2F)C1)C(=O)Cc1ccc(F)c(F)c1 (stereo not given)	-18.8% (inactive)
CC(C)n1c(=O)c(C=Nc2ccc(Br)cc2)c(O)n(Cc2ccco2)c1=O	45.5% (active)
CC1(C)Cc2c(C#N)c(N3CCNCC3)nc(-c3ccco3)c2CS1	-44.9% (inactive)
CN(C)CCCN=Cc1c(O)n(Cc2ccco2)c(=O)[nH]c1=O	16.9% (inactive)
